Laboratory results published in ChEMBL document CHEMBL4000194, “Design and Synthesis of a Series of l-trans-4-Substituted Prolines as Selective Antagonists for the Ionotropic Glutamate Receptors Including Functional and X-ray Crystallographic Studies of New Subtype Selective Kainic Acid Receptor Subtype 1 (GluK1) Antagonist …” (J Med Chem, 2017).

Key:
[1] = Displacement of [3H]kainic acid from kainate receptor in rat brain synaptosomal membranes after 60 mins by TopCount microplate scintillation counting method; type: cell membranes
[2] = biological target: T1, Glutamate receptor ionotropic, kainate 2 (Rattus norvegicus, UniProt P42260); test: Displacement of [3H]kainic acid from eGFP-fused recombinant rat full length GluK2 receptor expressed in HEK293T/17 cells by liquid scintillation counting method; type: cell-based
T1 sequence (P42260 whole entry, the tested form may be a part): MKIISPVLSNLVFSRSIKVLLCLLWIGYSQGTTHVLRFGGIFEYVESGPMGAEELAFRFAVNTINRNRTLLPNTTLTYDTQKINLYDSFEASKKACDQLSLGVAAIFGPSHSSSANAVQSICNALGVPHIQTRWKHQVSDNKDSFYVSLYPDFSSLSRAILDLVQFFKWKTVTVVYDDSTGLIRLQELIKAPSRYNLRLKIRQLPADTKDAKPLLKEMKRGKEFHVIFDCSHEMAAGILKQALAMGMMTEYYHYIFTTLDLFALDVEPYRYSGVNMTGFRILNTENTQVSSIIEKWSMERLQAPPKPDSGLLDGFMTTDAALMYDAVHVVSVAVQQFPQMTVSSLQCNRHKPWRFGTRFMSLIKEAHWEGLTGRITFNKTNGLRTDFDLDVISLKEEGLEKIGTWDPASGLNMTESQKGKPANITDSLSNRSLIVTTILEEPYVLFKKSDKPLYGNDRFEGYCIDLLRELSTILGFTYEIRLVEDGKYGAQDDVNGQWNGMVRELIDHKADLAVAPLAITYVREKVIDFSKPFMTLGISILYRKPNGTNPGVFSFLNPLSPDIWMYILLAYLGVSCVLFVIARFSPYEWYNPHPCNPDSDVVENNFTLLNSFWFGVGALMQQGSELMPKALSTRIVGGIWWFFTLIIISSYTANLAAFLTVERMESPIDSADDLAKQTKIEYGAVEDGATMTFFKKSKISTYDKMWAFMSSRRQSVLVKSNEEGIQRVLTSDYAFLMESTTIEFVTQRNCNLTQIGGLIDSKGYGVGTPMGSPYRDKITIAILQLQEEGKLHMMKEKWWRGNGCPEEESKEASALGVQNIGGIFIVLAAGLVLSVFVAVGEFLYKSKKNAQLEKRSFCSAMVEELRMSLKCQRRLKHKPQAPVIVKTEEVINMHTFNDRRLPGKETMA

[3] = biological target: T2, Glutamate receptor ionotropic, kainate 1 (Rattus norvegicus, UniProt P22756); test: Displacement of [3H]NF608 from eGFP-fused recombinant rat full length GluK1 receptor expressed in HEK293T/17 cells by liquid scintillation counting method; type: cell-based
T2 sequence (P22756 whole entry, the tested form may be a part): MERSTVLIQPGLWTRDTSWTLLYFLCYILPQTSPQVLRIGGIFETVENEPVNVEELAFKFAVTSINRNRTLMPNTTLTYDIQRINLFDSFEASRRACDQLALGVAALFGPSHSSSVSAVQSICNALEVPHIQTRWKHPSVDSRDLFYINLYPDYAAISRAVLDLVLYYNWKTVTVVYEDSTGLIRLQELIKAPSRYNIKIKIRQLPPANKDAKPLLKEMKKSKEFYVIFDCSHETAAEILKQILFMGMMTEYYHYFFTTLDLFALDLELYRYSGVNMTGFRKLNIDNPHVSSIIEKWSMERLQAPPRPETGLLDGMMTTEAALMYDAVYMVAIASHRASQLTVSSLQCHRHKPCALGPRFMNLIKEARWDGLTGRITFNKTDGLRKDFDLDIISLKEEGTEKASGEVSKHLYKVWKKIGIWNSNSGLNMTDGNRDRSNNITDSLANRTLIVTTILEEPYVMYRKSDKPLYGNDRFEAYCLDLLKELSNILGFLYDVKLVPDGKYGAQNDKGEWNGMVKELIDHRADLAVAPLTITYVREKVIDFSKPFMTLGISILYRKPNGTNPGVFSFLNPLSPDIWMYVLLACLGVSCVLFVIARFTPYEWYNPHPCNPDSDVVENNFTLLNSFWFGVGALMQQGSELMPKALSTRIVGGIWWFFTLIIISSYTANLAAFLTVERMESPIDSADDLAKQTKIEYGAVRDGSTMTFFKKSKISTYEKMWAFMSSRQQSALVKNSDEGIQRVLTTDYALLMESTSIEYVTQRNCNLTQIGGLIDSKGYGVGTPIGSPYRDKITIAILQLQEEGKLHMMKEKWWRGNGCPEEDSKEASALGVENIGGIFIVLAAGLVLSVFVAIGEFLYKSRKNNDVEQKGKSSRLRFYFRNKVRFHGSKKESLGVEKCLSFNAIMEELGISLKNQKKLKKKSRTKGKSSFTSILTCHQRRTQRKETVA

[4] = Displacement of [3H]CGP39653 from NMDA receptor in rat brain synaptosomal membranes after 60 mins by TopCount microplate scintillation counting method; type: cell membranes
[5] = Displacement of [3H]AMPA from AMPA receptor in rat brain synaptosomal membranes after 30 mins by TopCount microplate scintillation counting method; type: cell membranes
[6] = biological target: Glutamate receptor ionotropic, kainate 3 (Rattus norvegicus, UniProt P42264); test: Displacement of [3H]kainic acid from eGFP-fused recombinant rat full length GluK3 receptor expressed in HEK293T/17 cells by liquid scintillation counting method; type: cell-based
Glutamate receptor ionotropic, kainate 3, sequence (P42264 whole entry, the tested form may be a part): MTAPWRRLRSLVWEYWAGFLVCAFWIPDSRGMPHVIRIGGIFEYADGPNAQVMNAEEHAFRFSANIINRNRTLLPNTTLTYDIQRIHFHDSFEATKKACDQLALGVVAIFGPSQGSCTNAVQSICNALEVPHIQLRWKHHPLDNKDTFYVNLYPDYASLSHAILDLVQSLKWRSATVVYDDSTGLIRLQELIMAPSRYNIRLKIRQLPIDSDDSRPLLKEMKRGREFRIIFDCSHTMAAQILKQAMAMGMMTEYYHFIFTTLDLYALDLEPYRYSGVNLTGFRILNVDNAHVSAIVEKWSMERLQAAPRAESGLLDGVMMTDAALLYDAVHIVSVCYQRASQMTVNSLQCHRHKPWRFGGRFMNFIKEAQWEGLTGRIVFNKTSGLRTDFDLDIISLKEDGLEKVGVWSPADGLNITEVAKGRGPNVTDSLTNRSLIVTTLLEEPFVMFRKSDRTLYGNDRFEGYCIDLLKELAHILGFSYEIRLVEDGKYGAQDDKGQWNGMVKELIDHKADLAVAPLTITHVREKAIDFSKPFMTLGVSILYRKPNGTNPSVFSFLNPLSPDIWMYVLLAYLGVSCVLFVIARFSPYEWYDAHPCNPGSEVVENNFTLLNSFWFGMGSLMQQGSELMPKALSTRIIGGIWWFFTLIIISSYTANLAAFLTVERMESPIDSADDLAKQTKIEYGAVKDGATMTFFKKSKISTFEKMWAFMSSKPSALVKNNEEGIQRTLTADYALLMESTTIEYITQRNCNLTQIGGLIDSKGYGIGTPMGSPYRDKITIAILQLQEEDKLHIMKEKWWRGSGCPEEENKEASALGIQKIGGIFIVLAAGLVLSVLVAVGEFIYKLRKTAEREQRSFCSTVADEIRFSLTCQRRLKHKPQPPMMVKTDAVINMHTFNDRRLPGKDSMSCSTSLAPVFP

Glutamate receptor 2 = Glutamate receptor 2 (Rattus norvegicus, UniProt P19491); test: Displacement of (RS)-[3H]AMPA from eGFP-fused recombinant rat full length GluA2 receptor expressed in HEK293T/17 cells by liquid scintillation counting method; type: cell-based
Glutamate receptor 2, sequence (P19491 whole entry, the tested form may be a part): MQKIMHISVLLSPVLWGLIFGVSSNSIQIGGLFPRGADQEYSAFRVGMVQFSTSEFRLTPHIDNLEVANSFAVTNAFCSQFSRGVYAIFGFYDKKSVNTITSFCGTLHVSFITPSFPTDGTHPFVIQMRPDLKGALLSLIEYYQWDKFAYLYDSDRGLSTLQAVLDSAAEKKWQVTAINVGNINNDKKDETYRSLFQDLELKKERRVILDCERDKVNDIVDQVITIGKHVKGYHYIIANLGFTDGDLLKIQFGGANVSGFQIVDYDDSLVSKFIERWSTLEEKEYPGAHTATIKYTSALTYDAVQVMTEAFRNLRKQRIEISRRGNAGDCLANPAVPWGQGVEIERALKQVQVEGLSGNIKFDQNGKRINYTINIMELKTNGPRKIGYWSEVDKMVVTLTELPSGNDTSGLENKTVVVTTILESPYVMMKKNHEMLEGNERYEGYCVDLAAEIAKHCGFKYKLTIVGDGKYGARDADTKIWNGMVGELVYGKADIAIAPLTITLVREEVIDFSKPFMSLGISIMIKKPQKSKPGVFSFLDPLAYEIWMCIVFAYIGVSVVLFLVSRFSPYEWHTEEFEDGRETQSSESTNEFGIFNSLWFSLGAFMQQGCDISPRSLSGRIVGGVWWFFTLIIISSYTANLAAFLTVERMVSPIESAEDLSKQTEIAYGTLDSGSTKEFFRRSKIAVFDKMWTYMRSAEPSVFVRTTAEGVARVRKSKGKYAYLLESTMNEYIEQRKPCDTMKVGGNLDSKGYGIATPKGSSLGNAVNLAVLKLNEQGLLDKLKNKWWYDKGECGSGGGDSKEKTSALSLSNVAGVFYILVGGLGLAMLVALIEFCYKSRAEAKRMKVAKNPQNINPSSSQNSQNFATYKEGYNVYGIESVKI

[7] = biological target: Excitatory amino acid transporter 1 (Homo sapiens, UniProt P43003); test: Inhibition of human EAAT1 expressed in HEK293 cells assessed as reduction in [3H]-D-Asp uptake after 15 mins by TopCount scintillation counting method; type: cell-based
Excitatory amino acid transporter 1, sequence (P43003 whole entry): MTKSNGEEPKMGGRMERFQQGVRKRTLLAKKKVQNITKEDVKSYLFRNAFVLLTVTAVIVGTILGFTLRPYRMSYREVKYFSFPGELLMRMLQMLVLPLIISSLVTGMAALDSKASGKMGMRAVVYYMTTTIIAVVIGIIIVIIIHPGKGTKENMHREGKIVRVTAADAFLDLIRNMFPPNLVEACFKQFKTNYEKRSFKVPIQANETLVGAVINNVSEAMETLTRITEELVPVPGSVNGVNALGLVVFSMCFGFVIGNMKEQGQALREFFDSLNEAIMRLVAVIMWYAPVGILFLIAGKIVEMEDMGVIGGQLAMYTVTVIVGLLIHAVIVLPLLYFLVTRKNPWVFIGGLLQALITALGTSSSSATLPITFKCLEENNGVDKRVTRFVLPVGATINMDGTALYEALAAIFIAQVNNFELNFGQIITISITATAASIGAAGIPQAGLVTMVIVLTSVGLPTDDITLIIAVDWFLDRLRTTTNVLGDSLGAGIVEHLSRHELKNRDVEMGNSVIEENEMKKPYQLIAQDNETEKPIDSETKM

[8] = biological target: T3, Excitatory amino acid transporter 3 (Homo sapiens, UniProt P43005); test: Inhibition of human EAAT3 expressed in HEK293 cells assessed as reduction in [3H]-D-Asp uptake after 15 mins by TopCount scintillation counting method; type: cell-based
T3 sequence (P43005 whole entry): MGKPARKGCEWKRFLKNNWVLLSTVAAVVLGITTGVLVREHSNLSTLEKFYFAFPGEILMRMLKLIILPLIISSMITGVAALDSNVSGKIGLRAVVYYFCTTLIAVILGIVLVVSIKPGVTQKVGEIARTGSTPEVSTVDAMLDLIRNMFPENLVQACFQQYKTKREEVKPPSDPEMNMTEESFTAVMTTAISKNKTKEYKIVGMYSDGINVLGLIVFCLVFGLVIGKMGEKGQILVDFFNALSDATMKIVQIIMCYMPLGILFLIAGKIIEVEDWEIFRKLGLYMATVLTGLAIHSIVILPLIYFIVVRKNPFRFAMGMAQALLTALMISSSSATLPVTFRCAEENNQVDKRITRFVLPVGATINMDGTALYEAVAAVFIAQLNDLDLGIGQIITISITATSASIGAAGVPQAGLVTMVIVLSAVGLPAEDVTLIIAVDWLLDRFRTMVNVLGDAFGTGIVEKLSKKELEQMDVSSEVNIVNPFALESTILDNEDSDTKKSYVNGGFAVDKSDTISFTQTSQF

[9] = biological target: Excitatory amino acid transporter 2 (Homo sapiens, UniProt P43004); test: Inhibition of human EAAT2 expressed in HEK293 cells assessed as reduction in [3H]-D-Asp uptake after 15 mins by TopCount scintillation counting method; type: cell-based
Excitatory amino acid transporter 2, sequence (P43004 whole entry, the tested form may be a part): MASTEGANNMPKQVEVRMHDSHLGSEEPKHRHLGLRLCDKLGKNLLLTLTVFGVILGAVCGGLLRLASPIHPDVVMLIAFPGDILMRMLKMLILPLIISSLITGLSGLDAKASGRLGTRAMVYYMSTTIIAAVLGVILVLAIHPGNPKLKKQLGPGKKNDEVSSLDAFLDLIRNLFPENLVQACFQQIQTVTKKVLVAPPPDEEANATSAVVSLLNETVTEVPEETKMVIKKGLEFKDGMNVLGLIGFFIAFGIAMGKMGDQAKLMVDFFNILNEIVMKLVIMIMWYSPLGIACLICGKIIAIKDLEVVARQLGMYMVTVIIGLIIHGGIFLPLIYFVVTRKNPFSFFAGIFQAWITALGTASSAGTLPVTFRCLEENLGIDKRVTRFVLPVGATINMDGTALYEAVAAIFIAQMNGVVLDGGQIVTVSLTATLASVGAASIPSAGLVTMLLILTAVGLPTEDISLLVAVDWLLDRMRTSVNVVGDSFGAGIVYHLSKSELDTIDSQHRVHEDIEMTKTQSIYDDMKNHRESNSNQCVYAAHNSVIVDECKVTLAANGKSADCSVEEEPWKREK

[10] = biological target: T2, Glutamate receptor ionotropic, kainate 1; test: Displacement of [3H]-(2S,4R)-4-Methylglutamic acid from rat eGFP-fused GluK1 receptor LBD expressed in HEK293T/17 cells by liquid scintillation counting method; type: cell-based
[11] = biological target: T2, Glutamate receptor ionotropic, kainate 1; test: Antagonist activity at recombinant rat full length GluK1 receptor expressed in HEK293T cells assessed as inhibition of glutamate induced increase in peak current at -100mV holding potential by patch-clamp method; type: cell-based
Summary of the method: (§1)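 Rat GluK1-2a or GluK2a cDNA was transiently co-transfected with eGFP into HEK293T/17 cells by calcium phosphate, 24 h after low-density plating on poly-D-lysine. Recordings were made 36–48 h after transfection. Outside-out patches at −100 mV received fast piezo applications of 1 mM Glu (250 ms). Antagonist was added to control and agonist solutions (final 0.001–300 μM). Peak current was taken as % of control (mean ± SEM, 3–5 responses per concentration), and IC50 was fitted with a Hill equation.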

[12] = biological target: T1, Glutamate receptor ionotropic, kainate 2; test: Antagonist activity at recombinant rat full length GluK2 receptor expressed in HEK293T cells assessed as inhibition of glutamate induced increase in peak current at -100mV holding potential by patch-clamp method; type: cell-based; summary of the method: as §1

Structure (SMILES) | Ki [1] | Ki [2] | Ki ([3]; read-out: Ki) | Ki [4] | Ki [5] | Ki ([6]; read-out: Ki) | Ki (Glutamate receptor 2) | Ki ([3]; read-out: pKi (converted)) | IC50 [7] | IC50 [8] | IC50 [9] | pKi [4] | Ki ([6]; read-out: pKi (converted)) | Ki [10] | IC50 [11] | IC50 [12]
O=C(O)c1cccc(S[C@@H]2CN[C@H](C(=O)O)C2)c1 | > 100 µM | > 100 µM | > 100 µM | > 100 µM | > 100 µM | > 100 µM |  |  |  |  |  |  |  |  |  | 
O=C(O)Cc1cccc(O[C@H]2CN[C@H](C(=O)O)C2)c1 | > 100 µM | > 100 µM | > 100 µM | > 100 µM | > 100 µM | > 100 µM | > 100 µM |  |  |  |  |  |  |  |  | 
Cc1ccc(O[C@H]2CN[C@H](C(=O)O)C2)c(C(=O)O)c1 | > 100 µM | > 100 µM | 24 µM | > 100 µM | > 100 µM | > 100 µM | > 100 µM |  |  |  |  |  |  |  |  | 
O=C(O)c1cccc(O[C@H]2CN[C@H](C(=O)O)C2)c1 | > 100 µM | > 100 µM | 36 µM | > 100 µM | > 100 µM | > 1000 µM |  | 33.1 µM | > 1000 µM | > 1000 µM | > 1000 µM |  |  |  |  | 
CC(=O)c1ccc(O[C@H]2CN[C@H](C(=O)O)C2)c(C(=O)O)c1 | > 100 µM | > 100 µM | 4.7 µM | > 100 µM | > 100 µM | 30 µM | > 100 µM |  |  |  |  |  |  |  |  | 
Cc1cccc(C(=O)O)c1O[C@H]1CN[C@H](C(=O)O)C1 | > 100 µM | > 1000 µM | 5.4 µM | > 100 µM | > 100 µM | > 100 µM | > 100 µM |  |  |  |  |  |  |  |  | 
O=C(O)c1ccc(O[C@@H]2CN[C@H](C(=O)O)C2)cc1 | > 100 µM | > 100 µM | > 100 µM | > 100 µM | > 100 µM | > 100 µM |  |  |  |  |  |  |  |  |  | 
O=C(O)c1ccc(O[C@H]2CN[C@H](C(=O)O)C2)c(C(=O)O)c1 | > 100 µM | > 1000 µM | 100 µM | > 100 µM | > 100 µM | > 100 µM | > 100 µM |  |  |  |  |  |  |  |  | 
O=C(O)c1cccc(O[C@@H]2CN[C@H](C(=O)O)C2)c1 | > 100 µM | > 100 µM | > 100 µM | > 100 µM | > 100 µM | > 100 µM |  |  |  |  |  |  |  |  |  | 
O=C(O)c1ccccc1S[C@@H]1CN[C@H](C(=O)O)C1 | > 100 µM | > 100 µM | > 100 µM | > 100 µM | > 100 µM | > 100 µM |  |  |  |  |  |  |  |  |  | 
Cl.O=C(O)c1cccc(C[C@H]2CN[C@H](C(=O)O)C2)c1 | > 100 µM | > 100 µM | > 100 µM | 69 µM | > 100 µM | > 100 µM |  |  |  |  |  | 4.18 |  |  |  | 
O=C(O)c1ccccc1S[C@H]1CN[C@H](C(=O)O)C1 | > 100 µM | > 100 µM | 8.4 µM | 19 µM | > 100 µM | 22 µM |  |  |  |  |  | 4.73 |  |  |  | 
O=C(O)c1c(O[C@H]2CN[C@H](C(=O)O)C2)ccc2ccccc12 | > 100 µM | > 100 µM | 4.5 µM | > 100 µM | > 100 µM | 137 µM | > 100 µM |  |  |  |  |  | 132 µM |  |  | 
O=C(O)c1cc2ccccc2cc1O[C@H]1CN[C@H](C(=O)O)C1 | > 100 µM | > 1000 µM | 3.5 µM | > 100 µM | > 100 µM | > 100 µM | > 100 µM |  |  |  |  |  |  |  |  | 
O=C(O)c1ccccc1O[C@@H]1CN[C@H](C(=O)O)C1 | > 100 µM | > 100 µM | > 100 µM | > 100 µM | > 100 µM | > 100 µM |  |  | > 1000 µM | > 1000 µM | > 1000 µM |  |  |  |  | 
Cl.O=C(O)c1ccc(O[C@H]2CN[C@H](C(=O)O)C2)cc1 | > 100 µM | > 100 µM | > 100 µM | 81 µM | > 100 µM | > 100 µM |  |  | > 1000 µM | > 1000 µM | > 1000 µM | 4.11 |  |  |  | 
O=C(O)Cc1ccccc1O[C@H]1CN[C@H](C(=O)O)C1 | > 100 µM | > 1000 µM | 24 µM | > 100 µM | > 100 µM | > 100 µM | > 100 µM |  |  |  |  |  |  |  |  | 
O=C(O)c1cccc(S[C@H]2CN[C@H](C(=O)O)C2)c1 | > 100 µM | > 100 µM | > 100 µM | 78 µM | > 100 µM | > 100 µM |  |  |  |  |  | 4.11 |  |  |  | 
O=C(O)c1ccc2ccccc2c1O[C@H]1CN[C@H](C(=O)O)C1 | > 100 µM | > 100 µM | > 100 µM | > 100 µM | > 100 µM | > 100 µM | > 100 µM |  |  |  |  |  |  |  |  | 
O=C(O)c1ccccc1O[C@H]1CN[C@H](C(=O)O)C1 | > 100 µM | > 100 µM | 4 µM | > 100 µM | > 100 µM | > 100 µM |  |  | > 1000 µM | > 1000 µM | > 1000 µM |  |  | 2.27 µM | 5.7 µM | > 100 µM
